Experimental data as given in PubChem BioAssay.
Results filed as inconclusive are left out.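 Rule for the calls, unless noted: active = growth inhibition above 25% in both replicates, a cutoff set 3 SD above the mean; inconclusive = above 25% in only one replicate; inactive = the rest.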

Legend:
[1] = S. cerevisiae growth inhibition in permissive medium (OD615), pilot counter-assay for S. cerevisiae lifespan shortening project, permissive growth control (AID 705); conditions: OD615, 24 h, at 10 µM, active compounds read high
In short: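 System: S. cerevisiae with engineered DeaD lifespan system. Medium: SC raffinose/galactose permissive medium. Doses: single compound dose of 10 µM, 0.25% DMSO final. Schedule: 24 h exposure, 30 °C. Measured by: OD615 turbidity read. Read-out: growth inhibition.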

[2] = S. cerevisiae growth inhibition in restrictive medium, OD615, pilot screen, restrictive growth control, yeast lifespan reduction project (AID 706;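 active = growth inhibition above a set limit, 3 SD over mean compound inhibition, in both replicates, cut at about 43% in these data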;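 note: modified DeaD lifespan yeast strain shifted to restrictive glucose medium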); conditions: OD615, 48 h, at 10 µM, active compounds read high
In short: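 Assay system – genetically modified Saccharomyces cerevisiae, DeaD replicative lifespan assay strain · Medium – CSMM-D glucose medium · Doses – 10 µM compound, 0.25% DMSO · Times – 4 h pre-incubation, 48 h exposure at 30 °C · Signal – optical density at 615 nm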

[3] = doxorubicin toxicity protection in MRP-1 cells – H69AR cells, CellTiter-Glo, duplicate, MRP-1 activator project, pilot screen (AID 807;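 active = viability increase at or above a cutoff of the median across tested compounds plus 3 SD, cut at about 8.5% in these data, passing the limit was not always enough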;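 note: compound pretreatment 18-22 h then 72 h combined with doxorubicin; 0% = doxorubicin alone and 100% = vehicle without doxorubicin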); conditions: H69AR viability with doxorubicin, CellTiter-Glo luminescence; at 10 µM; active compounds read high
[4] = viability of HCT116 without oncogenic beta-catenin – human colon tumor cells, pilot screen (AID 823;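 active = cell viability at or below a set limit in both duplicate runs, the limit being the all-compound median minus 4 SD, cut at about 23% in these data, passing the limit was not always enough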;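 note: 0% = wells killed by 20 µM Hyamine and 100% = untreated DMSO cell wells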); conditions: HCT116 beta-catenin knockout viability, CellTiter-Glo, 60 h; at 10 µM; active compounds read low
[5] = viability of PTEN-null HCT116 cells – cell-based, HCT116 clonal line, CellTiter-Glo, pilot screen (AID 824;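 active = viability at or below 27.92% in each of two runs, the all-compound median minus 4 SD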;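 note: 0% = 20 µM Hyamine control and 100% = vehicle cell control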); conditions: HCT116 PTEN-deleted viability, 60 h, at 10 µM, active compounds read low
[6] = RAM pathway blockade in budding yeast – dse1pr::URA3 reporter, 5-FOA selection, pilot screen (AID 869;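 active = inhibition over a set limit, the all-compound mean plus 3 SD, in both replicate runs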;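 note: 0% = DMSO wells with no growth and 100% = 10 µM 1-NA-PP1 with full growth; RAM network block rescues cells from 5-FOA so hits raise OD615 growth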); conditions: S. cerevisiae dse1pr::URA3 5-FOA growth, OD615, 2 d; at 10 µM; active compounds read high; strain carries analog-sensitive mutant Cbk1 kinase
[7] = RAM signaling pathway blockade in yeast – S. cerevisiae, Pdr1DBD-CYC8 efflux-inhibited sensitized strain, primary screen (AID 1298;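 active = RAM network inhibition above 8.4% in each of two replicates, 3 SD over the compound average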;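 note: 0% = DMSO untreated cells without growth and 100% = 10 µM 1-NA-PP1 full growth; higher means more yeast growth rescued from 5-FOA killing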); conditions: S. cerevisiae cbk1-as DSE1-URA3 strain, 5-FOA growth OD615, 2 d; at 50 µM; active compounds read high

Cc1ccccc1NC(=O)CC1SC(=NC2CCCCC2)NC1=O (stereo not given)
inactive: growth inhibition [1] -3.83% | growth inhibition [2] -12% | viability increase [3] -0.62% | viability [4] 102% | viability [5] 101% | inhibition [6] 1.62% | RAM network inhibition [7] 0.66%

O=C(Nc1ccc(OC(F)(F)F)cc1)c1cnc2n(c1=O)CCS2
inactive: growth inhibition [1] -14.9% | growth inhibition [2] -1.33% | viability increase [3] 2.36% | viability [4] 89.9% | viability [5] 79.1% | inhibition [6] 3.13% | RAM network inhibition [7] 4.63%

CCN(CC)c1ccc(NC(=O)CN2C(=O)CSc3ncccc32)c(C)c1
inactive: growth inhibition [1] 1.52% | growth inhibition [2] -5.94% | viability increase [3] 0.51% | viability [4] 45.2% | viability [5] 66% | inhibition [6] 1.34% | RAM network inhibition [7] 6.12%

Cc1cc(NC(=O)CSc2cn(CCNC(=O)c3ccccc3)c3ccccc23)no1
inactive: growth inhibition [1] -3.29% | growth inhibition [2] -0.585% | viability increase [3] -0.97% | viability [4] 88.1% | viability [5] 88.7% | inhibition [6] 3.04% | RAM network inhibition [7] 6.89%

CC(=O)c1ccc(NC(=O)CSc2nnc(Cn3c(=O)sc4ccccc43)n2C)cc1
inactive: growth inhibition [1] -0.18% | growth inhibition [2] 14.4% | viability increase [3] -1.49% | viability [4] 100% | viability [5] 101% | inhibition [6] 0.83% | RAM network inhibition [7] 3.42%

COc1ccccc1NC(=O)NCCN1C(=O)C2C3C=CC(C3)C2C1=O (stereo not given)
inactive: growth inhibition [1] -16.2% | growth inhibition [2] -7.88% | viability increase [3] -0.36% | viability [4] 106% | viability [5] 105% | inhibition [6] 1.71% | RAM network inhibition [7] 5.38%

O=C(CC1Oc2ccccc2NC1=O)NCc1ccccc1 (stereo not given)
inactive: growth inhibition [1] 0.945% | growth inhibition [2] -4.32% | viability increase [3] -0.93% | viability [4] 105% | viability [5] 100% | inhibition [6] 3.42% | RAM network inhibition [7] 4.73%

CNC(=O)c1sc2nc(-c3ccc(OC)cc3)cn2c1C
inactive: growth inhibition [1] 3.27% | growth inhibition [2] 2.45% | viability increase [3] 1.57% | viability [4] 104% | viability [5] 106% | inhibition [6] 2% | RAM network inhibition [7] 0.64%

COc1cc2[nH]c(=O)n(CCC(=O)NCc3cccnc3)c(=O)c2cc1OC
inactive: growth inhibition [1] -19.1% | growth inhibition [2] -23.9% | viability increase [3] -1.46% | viability [4] 98.7% | viability [5] 95.8% | inhibition [6] 2.92% | RAM network inhibition [7] 2.26%

Cc1ccc2oc(=O)c3cc(C(=O)NCc4ccco4)sc3c2c1
inactive: growth inhibition [1] -8.27% | growth inhibition [2] -8.27% | viability increase [3] -2.9% | viability [4] 102% | viability [5] 96.6% | inhibition [6] 3.86% | RAM network inhibition [7] 2.71%

CCOC(=O)Cn1c(CN2CCc3ccccc3C2)nc2c1c(=O)n(C)c(=O)n2C
inactive: growth inhibition [1] -7.72% | growth inhibition [2] 1.89% | viability increase [3] -0.76% | viability [4] 84.5% | viability [5] 86.1% | inhibition [6] -0.39% | RAM network inhibition [7] 4.64%

Cn1cc(SCC(=O)NCc2ccc3c(c2)OCO3)c2ccccc21
inactive: growth inhibition [1] 4.09% | growth inhibition [2] -1.53% | viability increase [3] -4.24% | viability [4] 98.3% | viability [5] 95.1% | inhibition [6] 1.17% | RAM network inhibition [7] 4.4%

C=CCN1C(=Nc2ccccc2)SC/C1=C\C(=O)OC
inactive: growth inhibition [1] -14.6% | growth inhibition [2] -4.42% | viability increase [3] -2.34% | viability [4] 89% | viability [5] 89.8% | inhibition [6] 0.81% | RAM network inhibition [7] 6.77%

CCOc1ccc2nc(N3CCCC(C(=O)N4CCN(CC)CC4)C3)sc2c1 (stereo not given)
inactive: growth inhibition [1] -4.44% | growth inhibition [2] -8.34% | viability increase [3] 0.55% | viability [4] 102% | viability [5] 96.2% | inhibition [6] 0.775% | RAM network inhibition [7] 2.01%

CCOC(=O)c1ccc(NC(=O)NS(=O)(=O)c2ccc(C)cc2)cc1
inactive: growth inhibition [1] -7.83% | growth inhibition [2] -3.95% | viability increase [3] -1.46% | viability [4] 105% | viability [5] 94% | inhibition [6] 3.13% | RAM network inhibition [7] 6.08%
